Assay results published in PubChem BioAssay AID2692 (The Scripps Research Institute Molecular Screening Center, 2010).
Active and inactive are the calls of the source. No rule for the calls is given here.

Test system: transient receptor potential cation channel subfamily N member 1 (TRPN1/NompC), zebrafish
Assay: TRPN1 current increase by agonists – whole-cell patch clamp, HEK293, selectivity assay for TRPML3 selective agonist project, late-stage follow-up (AID 2692)
Settings: at 10 µM
Outline: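 Buffer or medium: NaCl bath pH 7.4 plus 2-APB, CsCl/BAPTA pipette pH 7.2; Test system: HEK293 cells expressing the TRPN1 ion channel; Technique: whole-cell patch clamp, 20 mV steps −200 to +100 mV; Timing: 10 ms steps, holding potential +10 mV; Dosing: compound at 10 µM only.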

| SMILES | current density at -80 mV |
| --- | --- |
| CCOc1ccc(S(=O)(=O)N2CCCCCC2)c2ccccc12 | -0.003 nA/pF (inactive) |
| Cc1ccc(S(=O)(=O)n2nccc2-c2c(-c3ccc(Cl)cc3)noc2C)cc1 | -0.004 nA/pF (inactive) |
| CC1CCN(S(=O)(=O)c2ccc(C(C)C)cc2)CC1 | -0.003 nA/pF (inactive) |
